Source: ChEMBL document CHEMBL1156509, “Survival in the presence of antifungals: genome-wide expression profiling of Aspergillus niger in response to sublethal concentrations of caspofungin and fenpropimorph” (2007)
The source made the active and inactive calls.

How the values were obtained:
Aspergillus niger [1] = experiment: Induction of agsA expression in Aspergillus niger N402 germlings; assay type: functional, organism-based
Method in brief: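 RNA from 1 h-treated N402 bioreactor germlings (5 h pre-growth, FM pH 3, 37 °C) was hybridised to A. niger Affymetrix arrays, biological duplicate. Data were normalised; differential expression was taken as at least 1.5-fold change with p cutoff 0.05. Northern blots on the same RNA were used for validation.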

Aspergillus niger [2] = experiment: Induction of mkkA gene expression in Aspergillus niger by microarray analysis relative to control; assay type: functional
Method in brief: (§1)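 A. niger N402 conidia (5×10^9) grown in 5 L fermentation medium in a bioreactor at 37 °C, pH 3, 250 rpm. Drug in distilled H2O or H2O alone added at 5 h; mycelium harvested by filtration 1 h later and frozen in liquid nitrogen. cRNA hybridized to Affymetrix A. niger GeneChips, two independent bioreactor runs per condition; normalized, ≥1.5-fold change at p 0.05 cutoff.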

Aspergillus niger [3] = experiment: Effect on morphological changes in Aspergillus niger N402 germlings assessed as branching index at 50 ng/mL; assay type: functional
Method in brief: (§2)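 N402 conidia (5×10^5) were germinated 5 h at 37 °C on coverslips in 5 ml liquid MM plus 0.003% yeast extract. Compound was added (water for controls) and culture continued 1 h at 37 °C. At least 50 adherent germlings were scored microscopically as branched or unbranched; branching index = branched/(branched + unbranched).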

Aspergillus niger [4] = experiment: Effect on morphological changes in Aspergillus niger N402 germlings assessed as germ tube elongation and branching at 5 ug/mL after 5 hrs; assay type: functional, organism-based
Method in brief: (§3)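 Compound or water control was added, then 1 h more at 37 °C. Adherent germlings were scored by microscopy, at least 50 per sample, as branched or unbranched. Branching index = branched/total germlings.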

Aspergillus niger [5] = experiment: Induction of crhB gene expression in Aspergillus niger by microarray analysis relative to control; assay type: functional; method in brief: as §1
Aspergillus niger [6] = experiment: Effect on morphological changes in Aspergillus niger N402 germlings assessed as germ tube elongation and branching at 0.9 ug/mL after 5 hrs; assay type: functional, organism-based; method in brief: as §3
Aspergillus niger [7] = experiment: Induction of agtA gene expression in Aspergillus niger by microarray analysis relative to control; assay type: functional; method in brief: as §1
Aspergillus niger [8] = experiment: Induction of rhoB gene expression in Aspergillus niger by microarray analysis relative to control; assay type: functional; method in brief: as §1
Aspergillus niger [9] = experiment: Induction of gfaB gene expression in Aspergillus niger by microarray analysis relative to control; assay type: functional; method in brief: as §1
Aspergillus niger [10] = experiment: Induction of GFP tagged PagsA expression in Aspergillus niger JvD1.1 at 25.6 ug/mL by fluorescence microscopy; assay type: functional, organism-based
Method in brief: (§4)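 Conidia of the agsA-promoter GFP reporters (2×10^4 per well, 2× CM) germinated 6 h at 37 °C, then were exposed 3 h at 30 °C to seven 2-fold serial dilutions. GFP in adherent germlings was read by fluorescence microscopy and scored 0 (basal), 1 (intermediate) or 2 (high). Positive control was a PgpdA-H2B-GFP strain; N402 was the negative control.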

Aspergillus niger [11] = experiment: Effect on increase sub apical branching in Aspergillus niger N402 germlings assessed as branching index at 5 ng/mL after 5 hrs; assay type: functional; method in brief: as §2
Aspergillus niger [12] = experiment: Induction of gnaA gene expression in Aspergillus niger by microarray analysis relative to control; assay type: functional; method in brief: as §1
Aspergillus niger [13] = experiment: Induction of gfaA gene expression in Aspergillus niger by microarray analysis relative to control; assay type: functional; method in brief: as §1
Aspergillus niger [14] = experiment: Upregulation of agtA gene expression in Aspergillus niger relative to control; assay type: functional, organism-based
Method in brief: (§5)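 N402 conidia (5×10^9) were grown in 5 l fermentation medium, pH 3, 37 °C, 250 rpm in a bioreactor. After 5 h compound was added (water for controls); mycelium was harvested 1 h later. RNA was hybridized to A. niger Affymetrix GeneChips from two independent bioreactor runs. Genes with ≥1.5-fold change at p < 0.05 after normalization were counted as differentially expressed.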

Aspergillus niger [15] = experiment: Induction of GFP tagged PagsA expression in Aspergillus niger JvD1.1 by fluorescence microscopy; assay type: functional, organism-based; method in brief: as §4
Aspergillus niger [16] = experiment: Induction of hocA gene expression in Aspergillus niger by microarray analysis relative to control; assay type: functional; method in brief: as §1
Aspergillus niger [17] = experiment: Effect on morphological changes in Aspergillus niger JvD1.1 assessed as tip swelling; assay type: functional, organism-based
Aspergillus niger [18] = experiment: Induction of chsB gene expression in Aspergillus niger by microarray analysis relative to control; assay type: functional; method in brief: as §1
Aspergillus niger [19] = experiment: Effect on morphological changes in Aspergillus niger RD6.47 assessed as tip swelling; assay type: functional, organism-based
Aspergillus niger [20] = experiment: Induction of ugpA gene expression in Aspergillus niger by microarray analysis relative to control; assay type: functional; method in brief: as §1
Aspergillus niger [21] = experiment: Induction of pgmB gene expression in Aspergillus niger by microarray analysis relative to control; assay type: functional; method in brief: as §1
Aspergillus niger [22] = experiment: Induction of lplB gene expression in Aspergillus niger by microarray analysis relative to control; assay type: functional; method in brief: as §1
Aspergillus niger [23] = experiment: Induction of rapA gene expression in Aspergillus niger by microarray analysis relative to control; assay type: functional; method in brief: as §1
Aspergillus niger [24] = experiment: Induction of dpmA gene expression in Aspergillus niger by microarray analysis relative to control; assay type: functional; method in brief: as §1
Aspergillus niger [25] = experiment: Induction of bgtB gene expression in Aspergillus niger by microarray analysis relative to control; assay type: functional; method in brief: as §1
Aspergillus niger [26] = experiment: Induction of dppA gene expression in Aspergillus niger by microarray analysis relative to control; assay type: functional; method in brief: as §1
Aspergillus niger [27] = experiment: Antifungal activity against Aspergillus niger JvD1.1 by microtiter plate; assay type: functional, organism-based
Method in brief: (§6)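 Reporter germlings (cytoplasmic PagsA-GFP JvD1.1 or nuclear PagsA-H2B-GFP RD6.47), 2×10^4 conidia per well in 2× CM, pre-grown 6 h at 37 °C. A 2-fold dilution series (seven concentrations) was then added and plates were held 3 h at 30 °C. Adherent germlings were imaged, and growth inhibition was scored 0/1/2 from hyphal length.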

Aspergillus niger [28] = experiment: Effect on morphological changes in Aspergillus niger N402 germlings assessed as germ tube elongation and branching at 5 ng/mL after 5 hrs; assay type: functional, organism-based; method in brief: as §3
Aspergillus niger [29] = experiment: Induction of srgA gene expression in Aspergillus niger by microarray analysis relative to control; assay type: functional; method in brief: as §1
Aspergillus niger [30] = experiment: Induction of GFP tagged PagsA-H2B expression in Aspergillus niger RD6.47 by fluorescence microscopy; assay type: functional, organism-based; method in brief: as §4
Aspergillus niger [31] = experiment: Antifungal activity against Aspergillus niger RD6.47 by microtiter plate; assay type: functional, organism-based; method in brief: as §6
Aspergillus niger [32] = experiment: Upregulation of Rho2-GTPase gene expression in Aspergillus niger relative to control; assay type: functional, organism-based; method in brief: as §5
Aspergillus niger [33] = experiment: Effect on morphological changes in Aspergillus niger N402 germlings assessed as increase in germ tube; assay type: functional, organism-based
Method in brief: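 Bioreactor: 5×10^9 N402 conidia in 5 l fermentation medium, pH 3 controlled, 37 °C, 250 rpm. Compound in water (or water alone) added at 5 h, then 1 h further cultivation. At least 200 germlings per run were counted for germ tubes per germling and subapical branches. Mean ± S.D. from two independent runs.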

Aspergillus niger [34] = experiment: Induction of GFP tagged PagsA-H2B expression in Aspergillus niger RD6.47 at 25.6 ug/mL by fluorescence microscopy; assay type: functional, organism-based; method in brief: as §4
Aspergillus niger [35] = experiment: Effect on morphological changes in Aspergillus niger N402 germlings assessed as tip swelling at 0.9 ug/mL after 5 hrs; assay type: functional, organism-based
Aspergillus niger [36] = experiment: Effect on morphological changes in Aspergillus niger N402 germlings assessed as tip swelling at 5 ug/mL after 5 hrs; assay type: functional, organism-based
Aspergillus niger [37] = experiment: Induction of dfgC gene expression in Aspergillus niger by microarray analysis relative to control; assay type: functional; method in brief: as §1
Aspergillus niger [38] = experiment: Induction of gelA gene expression in Aspergillus niger by microarray analysis relative to control; assay type: functional; method in brief: as §1
Aspergillus niger [39] = experiment: Induction of crhC gene expression in Aspergillus niger by microarray analysis relative to control; assay type: functional; method in brief: as §1
Aspergillus niger [40] = experiment: Antifungal activity against Aspergillus niger RD6.47 at 25.6 ug/mL by microtiter plate; assay type: functional, organism-based; method in brief: as §6
Aspergillus niger [41] = experiment: Effect on morphological changes in Aspergillus niger N402 germlings assessed as tip swelling at 5 ng/mL after 5 hrs; assay type: functional, organism-based
Aspergillus niger [42] = experiment: Antifungal activity against Aspergillus niger JvD1.1 at 25.6 ug/mL by microtiter plate; assay type: functional, organism-based; method in brief: as §6
Aspergillus niger [43] = experiment: Effect on morphological changes in Aspergillus niger N402 germlings assessed as branching index at 50 ug/mL; assay type: functional
Aspergillus niger [44] = experiment: Induction of GFP tagged PagsA-H2B expression in Aspergillus niger RD6.47 at 104.2 ug/mL by fluorescence microscopy; assay type: functional, organism-based
Method in brief: (§7)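 agsA promoter-GFP reporters, cytoplasmic (JvD1.1) or nuclear H2B-targeted (RD6.47). Germlings pre-grown 6 h at 37 °C in 2× CM, exposed 3 h at 30 °C to seven 2-fold dilutions. GFP levels were scored by fluorescence microscopy as 0 (basal), 1 (intermediate) or 2 (high). Controls: gpdA-H2B-GFP strain MA26.1 (positive), N402 (negative).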

Aspergillus niger [45] = experiment: Induction of GFP tagged PagsA expression in Aspergillus niger JvD1.1 at 104.2 ug/mL by fluorescence microscopy; assay type: functional, organism-based; method in brief: as §7
Aspergillus niger [46] = experiment: Antifungal activity against Aspergillus niger RD6.47 at 104.2 ug/mL by microtiter plate; assay type: functional, organism-based
Method in brief: (§8)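 Reporter conidia (2×10^4 per well) were pre-grown 6 h at 37 °C in 2× CM in glass-bottom plates. An equal volume of a 2-fold dilution series (seven concentrations) was added, then 3 h at 30 °C. Medium was discarded and adherent germlings imaged. Growth inhibition was scored 0/1/2 from hyphal length.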

Aspergillus niger [47] = experiment: Effect on increase sub apical branching in Aspergillus niger N402 germlings assessed as branching index at 5 ug/mL after 5 hrs; assay type: functional; method in brief: as §3
Aspergillus niger [48] = experiment: Induction of crhD gene expression in Aspergillus niger by microarray analysis relative to control; assay type: functional; method in brief: as §1
Aspergillus niger [49] = experiment: Antifungal activity against Aspergillus niger JvD1.1 at 104.2 ug/mL by microtiter plate; assay type: functional, organism-based; method in brief: as §8

## CC[C@H](C)C[C@H](C)CCCCCCCCC(=O)N[C@H]1C[C@@H](O)[C@@H](NCCN)NC(=O)[C@@H]2[C@@H](O)CCN2C(=O)[C@H]([C@H](O)CCN)NC(=O)[C@H]([C@H](O)[C@@H](O)c2ccc(O)cc2)NC(=O)[C@@H]2C[C@@H](O)CN2C(=O)[C@H]([C@@H](C)O)NC1=O [CASPOFUNGIN]
Aspergillus niger [1]
  Activity: Active
Aspergillus niger [2]
  fold change (FC): 2.03
Aspergillus niger [3]
  Activity: 43.7%
Aspergillus niger [4]
  Activity: Active
Aspergillus niger [5]
  fold change (FC): 2.58
Aspergillus niger [6]
  Activity: Active
Aspergillus niger [7]
  fold change (FC): 2.1
Aspergillus niger [8]
  fold change (FC): 2.32
Aspergillus niger [9]
  fold change (FC): 7.98
Aspergillus niger [10]
  Activity: Active
Aspergillus niger [11]
  Activity: 34.5%
Aspergillus niger [12]
  fold change (FC): 3.18
Aspergillus niger [13]
  fold change (FC): 2.32
Aspergillus niger [14]
  Activity: Active
Aspergillus niger [15]
  Activity: Active
Aspergillus niger [16]
  fold change (FC): 2.03
Aspergillus niger [17]
  Activity: Active
Aspergillus niger [18]
  fold change (FC): 3.08
Aspergillus niger [19]
  Activity: Active
Aspergillus niger [20]
  fold change (FC): 1.64
Aspergillus niger [21]
  fold change (FC): 1.95
Aspergillus niger [22]
  fold change (FC): 1.77
Aspergillus niger [23]
  fold change (FC): 2.16
Aspergillus niger [24]
  fold change (FC): 1.85
Aspergillus niger [25]
  fold change (FC): 1.77
Aspergillus niger [26]
  fold change (FC): 2.62
Aspergillus niger [27]
  Activity: Active
Aspergillus niger [28]
  Activity: Active
Aspergillus niger [29]
  fold change (FC): 2.51
Aspergillus niger [30]
  Activity: Active
Aspergillus niger [31]
  Activity: Active
Aspergillus niger [32]
  Activity: Active
Aspergillus niger [33]
  Activity: Active
Aspergillus niger [34]
  Activity: Active
Aspergillus niger [35]
  Activity: Active
Aspergillus niger [36]
  Activity: Active
Aspergillus niger [37]
  fold change (FC): 2.4
Aspergillus niger [38]
  fold change (FC): 3.05
Aspergillus niger [39]
  fold change (FC): 2.03
Aspergillus niger [40]
  Activity: Active
Aspergillus niger [41]
  Activity: Active
Aspergillus niger [42]
  Activity: Active

## CC(Cc1ccc(C(C)(C)C)cc1)CN1C[C@@H](C)O[C@@H](C)C1 (some centres not stated) [FENPROPIMORPH]
Aspergillus niger [1]
  Activity: Active
Aspergillus niger [4]
  Activity: Active
Aspergillus niger [6]
  Activity: Active
Aspergillus niger [43]
  Activity: 30.5%
Aspergillus niger [44]
  Activity: Active
Aspergillus niger [45]
  Activity: Active
Aspergillus niger [46]
  Activity: Active
Aspergillus niger [47]
  Activity: 33%
Aspergillus niger [28]
  Activity: Active
Aspergillus niger [48]
  fold change (FC): 1.51
Aspergillus niger [49]
  Activity: Active
Aspergillus niger [33]
  Activity: Active
Aspergillus niger [35]
  Activity: Active
Aspergillus niger [36]
  Activity: Active
Aspergillus niger [41]
  Activity: Active
